# Experimental data: ChEMBL document CHEMBL1143122, “Novel analogs of D-e-MAPP and B13. Part 1: synthesis and evaluation as potential anticancer agents” (Bioorg Med Chem, 2008)
# Key:
# U-251 = test: Antiproliferative activity against human U251 cells after 48 hrs; assay type: functional; settings: U-251, 48 h
# Summary of the method: (§1)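 NCI 60-cell-line screen. Lines grown in RPMI 1640 with 5% fetal bovine serum and 2 mM L-glutamine, plated at 5,000–40,000 cells/well according to doubling time, left 24 h at 37 °C in 5% CO2. Drug stocks in DMSO at 400-fold the top final concentration. Five 10-fold dilutions, 10−4 to 10−8 M, incubated 48 h. Growth read spectrophotometrically as net protein; GI50 taken as 50% reduction.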
# LOX IMVI = test: Antiproliferative activity against human LOXIMVI cells after 48 hrs; assay type: functional
# Summary of the method: (§2)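 NCI 60-cell screen. Cells were grown in RPMI 1640 with 5% FBS and 2 mM L-glutamine, then plated at 5,000–40,000 cells/well according to doubling time and preincubated for 24 h at 37 °C in 5% CO2. Compounds were dissolved in DMSO at 400× the top final concentration and tested at five 10-fold dilutions from 10−4 to 10−8 M for 48 h. Growth was read spectrophotometrically; GI50 is 50% net protein reduction.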
# M14 = test: Antiproliferative activity against human M14 cells after 48 hrs; assay type: functional; settings: M14, 48 h; summary of the method: as §2
# IGROV-1 = test: Antiproliferative activity against human IGROV1 cells after 48 hrs; assay type: functional; settings: IGROV-1, 48 h; summary of the method: as §2
# OVCAR-3 = test: Antiproliferative activity against human OVCAR-3 cells after 48 hrs; assay type: functional; settings: OVCAR-3, 48 h; summary of the method: as §2
# OVCAR-4 = test: Antiproliferative activity against human OVCAR4 cells after 48 hrs; assay type: functional; settings: OVCAR-4, 48 h; summary of the method: as §2
# OVCAR-5 = test: Antiproliferative activity against human OVCAR5 cells after 48 hrs; assay type: functional; settings: OVCAR-5, 48 h; summary of the method: as §2
# OVCAR-8 = test: Antiproliferative activity against human OVCAR8 cells after 48 hrs; assay type: functional; settings: OVCAR-8, 48 h; summary of the method: as §2
# SK-OV-3 = test: Antiproliferative activity against human SKOV3 cells after 48 hrs; assay type: functional; settings: SK-OV-3, 48 h; summary of the method: as §2
# ACHN = test: Antiproliferative activity against human ACHN cells after 48 hrs; assay type: functional; summary of the method: as §2
# RXF 393 = test: Antiproliferative activity against human RXF393 cells after 48 hrs; assay type: functional; settings: RXF 393, 48 h; summary of the method: as §2
# SN12C = test: Antiproliferative activity against human SN12C cells after 48 hrs; assay type: functional; summary of the method: as §2
# UO-31 = test: Antiproliferative activity against human UO31 cells after 48 hrs; assay type: functional; settings: UO-31, 48 h; summary of the method: as §1
# PC-3 = test: Antiproliferative activity against human PC3 cells after 48 hrs; assay type: functional; settings: PC-3, 48 h; summary of the method: as §2
# [1] = Antiproliferative activity against human NCI-ADR-RES cells after 48 hrs; assay type: functional; summary of the method: as §2
# MDA-MB-435 = test: Antiproliferative activity against human MDA-MB-435 cells after 48 hrs; assay type: functional; settings: Homo sapiens, MDA-MB-435, 48 h; summary of the method: as §2
# NCI-H226 = test: Antiproliferative activity against human NCI-H226 cells after 48 hrs; assay type: functional; settings: NCI-H226, 48 h; summary of the method: as §2
# NCI-H23 = test: Antiproliferative activity against human NCI-H23 cells after 48 hrs; assay type: functional; settings: NCI-H23, 48 h; summary of the method: as §2
# NCI-H460 = test: Antiproliferative activity against human NCI-H460 cells after 48 hrs; assay type: functional; settings: NCI-H460, 48 h; summary of the method: as §2
# COLO 205 = test: Antiproliferative activity against human COLO205 cells after 48 hrs; assay type: functional; settings: COLO 205, 48 h; summary of the method: as §2
# HCC 2998 = test: Antiproliferative activity against human HCC2998 cells after 48 hrs; assay type: functional; settings: HCC 2998, 48 h; summary of the method: as §2
# HCT-116 = test: Antiproliferative activity against human HCT116 cells after 48 hrs; assay type: functional; settings: HCT-116, 48 h; summary of the method: as §2
# HCT-15 = test: Antiproliferative activity against human HCT15 cells after 48 hrs; assay type: functional; settings: Homo sapiens, HCT-15, 48 h; summary of the method: as §2
# SF-268 = test: Antiproliferative activity against human SF268 cells after 48 hrs; assay type: functional; settings: SF-268, 48 h; summary of the method: as §2
# SF-539 = test: Antiproliferative activity against human SF539 cells after 48 hrs; assay type: functional; settings: SF-539, 48 h; summary of the method: as §2
# SNB-19 = test: Antiproliferative activity against human SNB19 cells after 48 hrs; assay type: functional; settings: SNB-19, 48 h; summary of the method: as §2
# MCF7 = test: Antiproliferative activity against human MCF7 cells after 48 hrs; assay type: functional, cell-based; settings: MCF7, 48 h
# CCRF-CEM = test: Antiproliferative activity against human CCRF-CEM cells after 48 hrs; assay type: functional; summary of the method: as §2
# [2] = Antiproliferative activity against human HL60(TB) cells after 48 hrs; assay type: functional, HL-60(TB); settings: HL-60, 48 h
# Summary of the method: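 NCI 60-line panel screen: cells grown in RPMI 1640 with 5% fetal bovine serum and 2 mM L-glutamine, plated at 5,000–40,000 cells/well by doubling time, and preincubated 24 h at 37 °C in 5% CO2. Drugs were solubilised in DMSO at 400-fold the final maximum and tested at five 10-fold dilutions from 10−4 to 10−8 M for 48 h. Net protein was read spectrophotometrically, and the concentration giving 50% reduction was reported as log10 GI50.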
# A549 = test: Antiproliferative activity against human A549 cells after 48 hrs; assay type: functional; settings: A549, 48 h; summary of the method: as §2
# [3] = read-out: Log LC50 (the source's name) (converted)
smiles,measurement,setting,value
CCCCCCCCCCCCCCN[C@H](CO)[C@H](O)c1ccccc1,GI50,U-251,1780 nM
same,CC50,U-251; [3],5.62 µM
same,TGI,U-251; read-out: Log TGI (converted),3.16 µM
same,GI50,LOX IMVI,1780 nM
same,LC50,LOX IMVI,5.75 µM
same,TGI,LOX IMVI; read-out: Log TGI (converted),3.16 µM
same,GI50,M14,1860 nM
same,LC50,M14,5.89 µM
same,TGI,M14; read-out: Log TGI (converted),3.31 µM
same,GI50,IGROV-1,1550 nM
same,TGI,IGROV-1; read-out: Log TGI (converted),3.24 µM
same,GI50,OVCAR-3,1910 nM
same,TGI,OVCAR-3; read-out: Log TGI (converted),4.07 µM
same,GI50,OVCAR-4,1910 nM
same,TGI,OVCAR-4; read-out: Log TGI (converted),3.8 µM
same,GI50,OVCAR-5,2090 nM
same,CC50,OVCAR-5; [3],7.08 µM
same,TGI,OVCAR-5; read-out: Log TGI (converted),3.8 µM
same,GI50,OVCAR-8,1860 nM
same,TGI,OVCAR-8; read-out: Log TGI (converted),3.8 µM
same,GI50,SK-OV-3,6.76 µM
same,CC50,SK-OV-3; [3],79.4 µM
same,TGI,SK-OV-3; read-out: Log TGI (converted),24.5 µM
same,GI50,ACHN,1740 nM
same,CC50,ACHN; [3],5.62 µM
same,TGI,ACHN; read-out: Log TGI (converted),3.16 µM
same,GI50,RXF 393,1150 nM
same,CC50,RXF 393; [3],5.13 µM
same,TGI,RXF 393; read-out: Log TGI (converted),2450 nM
same,GI50,SN12C,1740 nM
same,LC50 (50% net cell kill),SN12C,6.46 µM
same,TGI,SN12C; read-out: Log TGI (converted),3.31 µM
same,GI50,UO-31,3.8 µM
same,LC50,UO-31,79.4 µM
same,TGI,UO-31; read-out: Log TGI (converted),17.8 µM
same,GI50,PC-3,1580 nM
same,LC50,PC-3,5.5 µM
same,TGI,PC-3; read-out: Log TGI (converted),2950 nM
same,GI50,[1],2090 nM
same,LC50,[1],6.92 µM
same,TGI,[1]; read-out: Log TGI (converted),3.8 µM
same,GI50,MDA-MB-435,1780 nM
same,LC50,MDA-MB-435,5.62 µM
same,TGI,MDA-MB-435; read-out: Log TGI (converted),3.16 µM
same,GI50,NCI-H226,3.24 µM
same,CC50,NCI-H226; [3],> 100 µM
same,TGI,NCI-H226; read-out: Log TGI (converted),11.7 µM
same,GI50,NCI-H23,3.55 µM
same,CC50,NCI-H23; [3],64.6 µM
same,TGI,NCI-H23; read-out: Log TGI (converted),9.77 µM
same,GI50,NCI-H460,1860 nM
same,TGI,NCI-H460; read-out: Log TGI (converted),3.47 µM
same,GI50,COLO 205,1860 nM
same,CC50,COLO 205; [3],6.17 µM
same,TGI,COLO 205; read-out: Log TGI (converted),3.39 µM
same,GI50,HCC 2998,1660 nM
same,CC50,HCC 2998; [3],5.62 µM
same,TGI,HCC 2998; read-out: Log TGI (converted),3.09 µM
same,GI50,HCT-116,1740 nM
same,LC50,HCT-116,5.62 µM
same,TGI,HCT-116; read-out: Log TGI (converted),3.16 µM
same,GI50,HCT-15,1910 nM
same,LC50,HCT-15,6.03 µM
same,TGI,HCT-15; read-out: Log TGI (converted),3.39 µM
same,GI50,SF-268,1660 nM
same,TGI,SF-268; read-out: Log TGI (converted),3.24 µM
same,GI50,SF-539,1550 nM
same,LC50,SF-539,6.03 µM
same,TGI,SF-539; read-out: Log TGI (converted),3.09 µM
same,GI50,SNB-19,1780 nM
same,TGI,SNB-19; read-out: Log TGI (converted),3.24 µM
same,GI50,MCF7,1820 nM
same,TGI,MCF7; read-out: Log TGI (converted),3.31 µM
same,GI50,CCRF-CEM,1580 nM
same,CC50,CCRF-CEM; [3],7.94 µM
same,TGI,CCRF-CEM; read-out: Log TGI (converted),3.55 µM
same,GI50,[2],3.31 µM
same,LC50,[2],8.51 µM
same,TGI,[2]; read-out: Log TGI (converted),3.72 µM
same,GI50,A549,1700 nM
same,CC50,A549; [3],6.03 µM
same,TGI,A549; read-out: Log TGI (converted),3.24 µM
